Results published in ChEMBL document CHEMBL1240487, “Discovery of a potent, selective, and orally bioavailable pyridinyl-pyrimidine phthalazine aurora kinase inhibitor” (J Med Chem, 2010).
Active and inactive are the calls of the source. No cut-off for these calls is given here.

Experiments:
Aurora kinase B [1] = molecular target: T1, Aurora kinase B (Homo sapiens, UniProt Q96GD4); assay: Inhibition of aurora B in human HeLa cells assessed as increase of >= 4N DNA level at 0.313 uM after 24 hrs using Hoechst staining by flow cytometry; format: cell-based
How it was run: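 In the 24 h DNA ploidy assay, HeLa cells were exposed to compound for 24 h. The read-out was accumulation of cells with ≥4N DNA content relative to control. For the single-concentration test, cells were treated at 0.313 μM, and p-histone H3 Ser10 and DNA content (2N/4N/8N) were read by flow cytometry. The ploidy read-out gave an EC50.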

Aurora kinase B [2] = molecular target: T1, Aurora kinase B; assay: Inhibition of aurora B in human HeLa cells assessed as reduction of histone H3 phosphorylation at Ser10 at 0.313 uM after 24 hrs by flow cytometry
Plasma = assay: Drug level in human COLO205 cells xenografted in CD1 mouse plasma at 50 mg/kg, po after 3 to 6 hrs; format: ADME, organism-based, COLO 205; design: dose 50 mg/kg, route oral; details: in vivo
How it was run: (§1)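 COLO 205 xenograft-bearing mice received a single 50 mg/kg oral dose (N = 12 per group). Plasma was sampled at 3, 6 and 24 h (N = 4 per time point) and analyzed for drug concentration. Results are reported as mean ± SD.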

[3] = molecular target: Ribosomal protein S6 kinase alpha-5 (Homo sapiens, UniProt O75582); assay: Inhibition of MSK1 by HTRF assay
How it was run: (§2)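 Enzyme inhibition was run with ATP at its Km for each kinase. Values are averages of at least two determinations.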

[4] = Drug level in human COLO205 cells xenografted in CD1 mouse plasma at 50 mg/kg, po after 24 hrs; format: ADME, organism-based, COLO 205; design: dose 50 mg/kg, route oral; how it was run: as §1
Mus musculus = assay: Inhibition of aurora B in human COLO205 cells xenografted in CD1 mouse assessed as reduction of phosphorylated histone H3 level at 50 mg/kg, po after 3 to 6 hrs by immunofluorescence-based flow cytometry; format: functional; details: CD1, COLO 205
How it was run: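 Mice carried established COLO 205 xenografts of about 300 mm3 and received a single oral dose of vehicle or 50 mg/kg (N = 12 per group). Tumors were harvested at 3, 6 and 24 h (N = 4 per time point). p-Histone H3 was measured by immunofluorescence-based flow cytometry as the percentage of positive cells in G2/M. Groups were compared with ANOVA and Scheffe's post hoc test against vehicle.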

Aurora kinase B [5] = molecular target: T1, Aurora kinase B; assay: Inhibition of aurora B autophosphorylation in human HeLa cells at 0.313 uM after 3 hrs by Western blotting
[6] = molecular target: Proto-oncogene tyrosine-protein kinase Src (Homo sapiens, UniProt P12931); assay: Inhibition of Src by HTRF assay; how it was run: as §2
[7] = Half life in Sprague-Dawley rat at 0.5 mg/kg, iv and 2 mg/kg, po; format: ADME, organism-based; details: in vivo
[8] = Intrinsic clearance in rat liver microsomes at 1 uM after up to 40 mins; format: ADME, Microsome
[9] = Oral bioavailability in Sprague-Dawley rat at 2 mg/kg; format: ADME, organism-based; details: in vivo

T1 sequence (Q96GD4 whole entry): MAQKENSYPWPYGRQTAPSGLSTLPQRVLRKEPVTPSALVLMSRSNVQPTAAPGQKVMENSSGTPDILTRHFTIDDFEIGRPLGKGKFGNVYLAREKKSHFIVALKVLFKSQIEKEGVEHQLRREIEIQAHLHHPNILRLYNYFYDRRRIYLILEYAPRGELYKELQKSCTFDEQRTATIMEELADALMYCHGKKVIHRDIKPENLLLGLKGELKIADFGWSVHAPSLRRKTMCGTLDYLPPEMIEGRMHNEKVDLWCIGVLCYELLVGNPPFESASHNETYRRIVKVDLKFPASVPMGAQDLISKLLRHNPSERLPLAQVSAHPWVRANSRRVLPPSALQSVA
Sequence of Proto-oncogene tyrosine-protein kinase Src (P12931 2-536 limits assumed): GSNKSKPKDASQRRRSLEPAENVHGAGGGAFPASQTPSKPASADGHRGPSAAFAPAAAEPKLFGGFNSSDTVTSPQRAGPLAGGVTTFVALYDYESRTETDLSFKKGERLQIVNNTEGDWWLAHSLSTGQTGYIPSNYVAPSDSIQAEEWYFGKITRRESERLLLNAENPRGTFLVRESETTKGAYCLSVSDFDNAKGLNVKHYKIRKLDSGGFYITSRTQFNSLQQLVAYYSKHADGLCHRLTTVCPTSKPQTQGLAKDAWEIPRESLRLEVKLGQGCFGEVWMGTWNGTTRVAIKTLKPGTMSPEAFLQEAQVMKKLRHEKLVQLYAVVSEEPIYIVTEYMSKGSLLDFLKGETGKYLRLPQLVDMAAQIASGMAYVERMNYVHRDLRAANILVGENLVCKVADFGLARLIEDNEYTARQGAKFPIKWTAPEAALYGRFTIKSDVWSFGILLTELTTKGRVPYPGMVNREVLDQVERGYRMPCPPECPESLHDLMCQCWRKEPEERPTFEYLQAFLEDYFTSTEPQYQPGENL
Sequence of Ribosomal protein S6 kinase alpha-5 (O75582 whole entry): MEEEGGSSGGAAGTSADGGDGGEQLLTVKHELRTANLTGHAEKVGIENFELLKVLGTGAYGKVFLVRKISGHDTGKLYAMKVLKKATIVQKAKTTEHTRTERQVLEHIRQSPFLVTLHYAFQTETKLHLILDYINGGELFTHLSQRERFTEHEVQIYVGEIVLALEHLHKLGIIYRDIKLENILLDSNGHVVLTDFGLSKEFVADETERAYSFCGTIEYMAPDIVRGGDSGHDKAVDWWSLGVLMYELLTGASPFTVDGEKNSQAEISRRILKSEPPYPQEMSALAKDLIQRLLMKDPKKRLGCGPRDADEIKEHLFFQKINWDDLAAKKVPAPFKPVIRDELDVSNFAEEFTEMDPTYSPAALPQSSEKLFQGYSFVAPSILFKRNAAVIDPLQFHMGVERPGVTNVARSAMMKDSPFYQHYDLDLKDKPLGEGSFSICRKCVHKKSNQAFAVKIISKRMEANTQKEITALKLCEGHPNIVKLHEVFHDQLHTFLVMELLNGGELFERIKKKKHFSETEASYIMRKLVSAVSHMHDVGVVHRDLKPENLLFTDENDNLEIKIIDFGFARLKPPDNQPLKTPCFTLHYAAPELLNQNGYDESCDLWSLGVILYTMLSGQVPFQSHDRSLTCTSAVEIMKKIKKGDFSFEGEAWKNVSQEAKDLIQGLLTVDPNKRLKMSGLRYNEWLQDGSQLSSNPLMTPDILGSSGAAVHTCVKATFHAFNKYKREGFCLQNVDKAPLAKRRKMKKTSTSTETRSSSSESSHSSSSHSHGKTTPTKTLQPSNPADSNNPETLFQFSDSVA

In the case of `CNc1nccc(-c2cccnc2Oc2ccc(Nc3nnc(-c4ccc(F)cc4)c4ccccc34)cc2)n1`, the Activity (Aurora kinase B [1]) is reported as “Active”, the Activity (Aurora kinase B [2]) is reported as “Active” and the Cp (Plasma) is reported as “>= 20000 ng/ml”. For the same compound, the IC50 [3] was > 25 µM, the concentration at 24 h [4] was 2460 ng/mL and the inhibition in vivo at 50 mg/kg (Mus musculus) was ≥ 96%. For the same compound, the Activity (Aurora kinase B [5]) was “Active”.

`CNc1nccc(-c2cccnc2Oc2ccc(NC(=O)c3cccc(C(F)(F)F)c3)cc2C)n1` gave an IC50 [6] of 5.75 µM.

In the case of `CNc1nccc(-c2cccnc2Oc2ccc(NC(=O)c3ccccc3Nc3ccccc3)cc2)n1`, the half-life [7] is reported as 2.8 h, the microsomal CLint at 1 µM [8] is reported as 663 µL/min/mg and the bioavailability [9] is reported as < 1%.
